Test results from ChEMBL document CHEMBL3102698, “New highly toxic bile acids derived from deoxycholic acid, chenodeoxycholic acid and lithocholic acid” (Bioorg Med Chem, 2014).
pEC50, pIC50: −log10 of the molar value. Calls of active or inactive are those of the source. The rule behind the calls is not given here.

Experiments:
[1] = tested on: Caco-2; assay: Cytotoxicity against human Caco2 cells assessed as cell viability after 24 hrs by MTT assay; type: functional, cell-based; conditions: Caco-2, 24 h
Outline: (§1)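 Cells grown to 70% confluence (Caco-2 seeded 8 × 10^3/well, HT1080 12 × 10^4/well), serum-starved 1 h, then exposed 24 h serum-free to 0.1-1000 µM (DMSO ≤0.5%). MTT 0.5 mg/mL added for 3 h at 37 °C; formazan dissolved in DMSO, OD read at 540 nm. Viability taken as % of untreated OD. IC50 fitted from eight concentration levels, at least three experiments in triplicate.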

[2] = Cytotoxicity against human HT1080 cells assessed as cell viability after 24 hrs by MTT assay; type: functional, cell-based; conditions: HT-1080, 24 h; outline: as §1
[3] = tested on: Caco-2; assay: Induction of ROS production in human Caco2 cells at 10 uM after 0.5 to 24 hrs by 2',7'-dichlorfluorescein-diacetate staining-based fluorescence assay; type: functional, cell-based
Outline: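 Caco-2 at 70-80% confluence exposed in serum-free medium for 30 min or 24 h (compounds 10 µM, natural bile acids 100 µM). Medium then replaced with 100 µM 2',7'-dichlorofluorescein diacetate for 30 min at 37 °C, cells washed with PBS, fluorescence read at ex 490/em 530 nm. Signal expressed relative to vehicle and corrected for MTT viability; n = 3.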

[4] = tested on: HT-1080; assay: Induction of necrosis in human HT1080 cells up to 500 uM after 24 hrs by annexin V-FITC/propidium iodide staining-based flow cytometric analysis; type: functional, cell-based
Outline: (§2)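 Cells grown to 80% confluence, exposed 24 h in serum-free medium, with vehicle-only controls. Harvested cells washed and resuspended in binding buffer, then stained with annexin V-FITC and propidium iodide 15 min at rt in the dark. Read by flow cytometry within 5 min. Annexin V−/PI+ cells scored necrotic and annexin V+ cells apoptotic; quadrant percentages reported.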

[5] = tested on: Caco-2; assay: Induction of necrosis in human Caco2 cells up to 500 uM after 24 hrs by annexin V-FITC/propidium iodide staining-based flow cytometric analysis; type: functional, cell-based; outline: as §2
[6] = tested on: Caco-2; assay: Cytotoxicity against human Caco2 cells assessed as cell viability at 10 uM after 24 hrs by MTT assay in presence of antioxidant N-acetyl cysteine; type: functional, cell-based
Outline: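 MTT viability run on Caco-2 with and without 1 mM N-acetyl cysteine co-incubation. Compounds at 10 µM, natural bile acids at 100 µM, 24 h serum-free after 1 h serum starvation. MTT 0.5 mg/mL for 3 h at 37 °C, then DMSO solubilisation and OD at 540 nm, expressed as % of untreated; n = 3.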

[7] = tested on: Caco-2; assay: Induction of apoptosis in human Caco2 cells at 3.125 to 100 uM after 24 hrs by annexin V-FITC/propidium iodide staining-based flow cytometric analysis; type: functional, cell-based
Outline: (§3)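 Caco-2 or HT1080 grown to 80% confluence, then treated 24 h in serum-free medium (vehicle controls run in parallel) at seven concentrations. Cells collected, washed and resuspended in binding buffer, stained with annexin V-FITC plus propidium iodide for 15 min at rt in the dark, and analysed within 5 min. Quadrants scored: annexin+/PI− early apoptotic, double-positive late apoptotic, PI+ only dead.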

[8] = tested on: HT-1080; assay: Induction of apoptosis in human HT1080 cells at 3.125 to 100 uM after 24 hrs by annexin V-FITC/propidium iodide staining-based flow cytometric analysis; type: functional, cell-based; outline: as §3
[9] = Cytotoxicity against human HET-1A cells; type: cell-based
[10] = tested on: HT-1080; assay: Induction of necrosis in human HT1080 cells at 3.125 to 100 uM after 24 hrs by annexin V-FITC/propidium iodide staining-based flow cytometric analysis; type: functional, cell-based; outline: as §3
[11] = tested on: Caco-2; assay: Induction of necrosis in human Caco2 cells at 50 to 100 uM after 24 hrs by annexin V-FITC/propidium iodide staining-based flow cytometric analysis; type: functional, cell-based; outline: as §2
[12] = tested on: Caco-2; assay: Cytotoxicity against human Caco2 cells assessed as cell viability at 100 uM after 24 hrs by MTT assay in presence of antioxidant N-acetyl cysteine; type: functional, cell-based
Outline: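 Caco-2 grown to 70% confluence, serum-starved 1 h, then treated 24 h serum-free with compound plus 1 mM NAC; DMSO vehicle at most 0.5%. MTT 0.5 mg/mL for 3 h at 37 °C, formazan dissolved in DMSO, OD 540 nm. Viability expressed as % of untreated cells; n = 3.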

[13] = tested on: HT-1080; assay: Induction of necrosis in human HT1080 cells at 50 to 100 uM after 24 hrs by annexin V-FITC/propidium iodide staining-based flow cytometric analysis; type: functional, cell-based; outline: as §2
[14] = tested on: Caco-2; assay: Cytotoxicity against human Caco2 cells assessed as cell viability at 50 uM after 24 hrs by MTT assay relative to control; type: functional; conditions: Caco-2, 24 h, read-out: Activity

SMILES	pIC50 [1]	pIC50 [2]	other results
C[C@H](CCC(=O)NC1CC1)[C@H]1CC[C@H]2[C@@H]3CC[C@@H]4C[C@@H](N=[N+]=[N-])CC[C@]4(C)[C@H]3CC[C@]12C	< 4.00	< 4.00	
C[C@H](CCC(=O)NCc1ccccc1)[C@H]1CC[C@H]2[C@@H]3CC[C@@H]4C[C@@H](N=[N+]=[N-])CC[C@]4(C)[C@H]3C[C@H](O)[C@]12C	< 3.00	< 3.30	Activity [3]: Active
C[C@H](CCC(=O)NC1CC1)[C@H]1CC[C@H]2C3=CC[C@@H]4C[C@H](O)CC[C@]4(C)[C@H]3CC[C@]12C	5.02		
C[C@H](CCC(=O)O)[C@H]1CC[C@H]2[C@@H]3[C@H](O)C[C@@H]4C[C@H](O)CC[C@]4(C)[C@H]3CC[C@]12C [CHENODIOL]	3.97	3.89	Activity [4]: inactive; Activity [5]: inactive
CC(=O)O[C@@H]1C[C@@H]2C[C@@H](N=[N+]=[N-])CC[C@]2(C)[C@H]2CC[C@]3(C)[C@@H]([C@H](C)CCC(=O)O)CC[C@H]3[C@H]12	4.81		
C[C@H](CCC(=O)NC1CCCCC1)[C@H]1CC[C@H]2[C@@H]3CC[C@@H]4C[C@@H](N=[N+]=[N-])CC[C@]4(C)[C@H]3C[C@H](O)[C@]12C	< 3.00	< 4.00	
C[C@H](CCC(=O)O)[C@H]1CC[C@H]2C3=CC[C@@H]4C[C@H](O)CC[C@]4(C)[C@H]3CC[C@]12C	< 4.00		
C[C@H](CCC(=O)O)[C@H]1CC[C@H]2[C@@H]3[C@H](O)C[C@@H]4C[C@H](N=[N+]=[N-])CC[C@]4(C)[C@H]3CC[C@]12C	4.36	4.58	
C[C@H](CCC(N)=O)[C@H]1CC[C@H]2[C@@H]3[C@H](O)C[C@@H]4C[C@@H](N=[N+]=[N-])CC[C@]4(C)[C@H]3CC[C@]12C	5.01	5.16	Activity [3]: Active; Activity [6]: inactive
CC(=O)O[C@@H]1C[C@@H]2C[C@@H](N=[N+]=[N-])CC[C@]2(C)[C@H]2CC[C@]3(C)[C@@H]([C@H](C)CCC(N)=O)CC[C@H]3[C@H]12	5.26		
C[C@H](CCC(N)=O)[C@H]1CC[C@H]2[C@@H]3CC[C@@H]4C[C@@H](N=[N+]=[N-])CC[C@]4(C)[C@H]3C[C@H](O)[C@]12C	4.97	5.44	
C[C@H](CCC(=O)O)[C@H]1CC[C@H]2[C@@H]3CC[C@@H]4C[C@@H](N=[N+]=[N-])CC[C@]4(C)[C@H]3CC[C@]12C	< 3.60	4.67	Activity [7]: Active; Activity [8]: Active
C[C@H](CCC(=O)O)[C@H]1CC[C@H]2[C@@H]3CC[C@@H]4C[C@@H](N=[N+]=[N-])CC[C@]4(C)[C@H]3C[C@H](O)[C@]12C			pEC50 [9]: 4.01
CCCNC(=O)CC[C@@H](C)[C@H]1CC[C@H]2[C@@H]3CC[C@@H]4C[C@@H](N=[N+]=[N-])CC[C@]4(C)[C@H]3CC[C@]12C	< 3.00	< 3.70	
C[C@H](CCC(N)=O)[C@H]1CC[C@H]2[C@@H]3CC[C@@H]4C[C@@H](N=[N+]=[N-])CC[C@]4(C)[C@H]3CC[C@]12C	< 3.30	4.88	Activity [10]: Active
C[C@H](CCC(=O)NC1CC1)[C@H]1CC[C@H]2[C@@H]3CC[C@@H]4C[C@H](N=[N+]=[N-])CC[C@]4(C)[C@H]3C[C@H](O)[C@]12C	5.64	5.24	Activity [6]: inactive
C[C@H](CCC(=O)NC1CC1)[C@H]1CC[C@H]2[C@@H]3CC[C@@H]4C[C@@H](N=[N+]=[N-])CC[C@]4(C)[C@H]3C[C@H](O)[C@]12C	5.20	5.72	Activity [8]: Active; Activity [6]: inactive
C[C@H](CCC(=O)O)[C@H]1CC[C@H]2[C@@H]3CC[C@@H]4C[C@H](O)CC[C@]4(C)[C@H]3CC[C@]12C [LITHOCHOLIC ACID]	4.25	4.64	Activity [11]: Active; Activity [12]: inactive; Activity [13]: Active
C[C@H](CCC(=O)NCc1ccccc1)[C@H]1CC[C@H]2[C@@H]3CC[C@@H]4C[C@@H](N=[N+]=[N-])CC[C@]4(C)[C@H]3CC[C@]12C	< 4.00	< 4.00	
C[C@H](CCC(=O)O)[C@H]1CC[C@H]2[C@@H]3[C@H](O)C[C@@H]4C[C@@H](N=[N+]=[N-])CC[C@]4(C)[C@H]3CC[C@]12C	4.39	4.63	
CCCNC(=O)CC[C@@H](C)[C@H]1CC[C@H]2[C@@H]3CC[C@@H]4C[C@@H](N=[N+]=[N-])CC[C@]4(C)[C@H]3C[C@H](O)[C@]12C		5.20	viability at 50 µM [14]: 60%; Activity [3]: Active
CC(=O)O[C@@H]1C[C@@H]2C[C@@H](N=[N+]=[N-])CC[C@]2(C)[C@H]2CC[C@]3(C)[C@@H]([C@H](C)CCC(=O)NC4CC4)CC[C@H]3[C@H]12	5.21		
C[C@H](CCC(N)=O)[C@H]1CC[C@H]2[C@@H]3CC[C@@H]4C[C@H](N=[N+]=[N-])CC[C@]4(C)[C@H]3C[C@H](O)[C@]12C	4.90	5.00	Activity [3]: Active; Activity [6]: inactive
C[C@H](CCC(=O)NC1CCCCC1)[C@H]1CC[C@H]2[C@@H]3CC[C@@H]4C[C@@H](N=[N+]=[N-])CC[C@]4(C)[C@H]3CC[C@]12C	< 3.00	< 3.00	
C[C@H](CCC(=O)O)[C@H]1CC[C@H]2[C@@H]3[C@@H](O)C[C@@H]4C[C@H](O)CC[C@]4(C)[C@H]3CC[C@]12C			Activity [12]: inactive
C[C@H](CCC(N)=O)[C@H]1CC[C@H]2[C@@H]3CC[C@@H]4C[C@H](O)CC[C@]4(C)[C@H]3C[C@H](O)[C@]12C			pEC50 [9]: 4.41
C[C@H](CCC(=O)NC1CC1)[C@H]1CC[C@H]2[C@@H]3[C@H](O)C[C@@H]4C[C@@H](N=[N+]=[N-])CC[C@]4(C)[C@H]3CC[C@]12C	5.12	5.49	Activity [3]: Active; Activity [6]: inactive
C[C@H](CCC(N)=O)[C@H]1CC[C@H]2C3=CC[C@@H]4C[C@H](O)CC[C@]4(C)[C@H]3CC[C@]12C	< 4.00		
